Results of several laboratories.
Compare with care: the assays were run in different laboratories.
Target: Serine/threonine-protein kinase D3 (PRKD3, Homo sapiens, UniProt O94806)
Residues used in one study (O94806 1-890): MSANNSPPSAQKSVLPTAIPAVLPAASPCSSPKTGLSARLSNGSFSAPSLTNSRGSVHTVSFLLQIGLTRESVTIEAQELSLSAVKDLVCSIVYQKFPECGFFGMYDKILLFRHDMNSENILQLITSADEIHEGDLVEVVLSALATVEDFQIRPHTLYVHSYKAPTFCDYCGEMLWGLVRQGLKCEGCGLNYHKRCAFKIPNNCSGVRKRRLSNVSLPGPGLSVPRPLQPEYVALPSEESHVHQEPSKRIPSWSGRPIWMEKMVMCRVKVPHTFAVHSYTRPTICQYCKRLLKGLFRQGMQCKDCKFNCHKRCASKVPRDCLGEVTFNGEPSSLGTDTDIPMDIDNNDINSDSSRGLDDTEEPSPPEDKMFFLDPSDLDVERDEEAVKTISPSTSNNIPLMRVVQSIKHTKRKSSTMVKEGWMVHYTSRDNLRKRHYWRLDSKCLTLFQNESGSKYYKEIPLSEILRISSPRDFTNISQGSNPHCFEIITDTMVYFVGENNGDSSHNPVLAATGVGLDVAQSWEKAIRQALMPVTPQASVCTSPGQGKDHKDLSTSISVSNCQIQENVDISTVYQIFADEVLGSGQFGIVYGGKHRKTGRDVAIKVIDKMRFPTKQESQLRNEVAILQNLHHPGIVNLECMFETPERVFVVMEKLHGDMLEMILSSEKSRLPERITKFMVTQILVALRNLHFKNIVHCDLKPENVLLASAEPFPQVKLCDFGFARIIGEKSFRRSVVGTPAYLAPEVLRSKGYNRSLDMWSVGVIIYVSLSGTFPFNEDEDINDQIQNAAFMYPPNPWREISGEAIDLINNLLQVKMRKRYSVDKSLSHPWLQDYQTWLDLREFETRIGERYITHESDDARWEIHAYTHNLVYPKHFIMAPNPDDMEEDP

SMILES | assay | system | conditions | measurement | value
Nc1ncnc2occ(-c3ccc(NC(=O)Nc4cc(C(F)(F)F)ccc4F)cc3)c12 | cell-free assay, inhibitor |  | 20 µM | remaining signal | 42%
COc1cc2c(Nc3ccc(Br)cc3F)ncnc2cc1OCC1CCN(C)CC1 | cell-free assay |  | 0.5 µM | remaining signal | 91.7%
Cn1c2c(Cl)c(Cl)ccc2c2cc[nH]c(=O)c21 | thermal stability, DSF |  | 10 µM | ΔTm | 2.2 °C
CN(C)CC#Cc1ccc(OCCCc2sc(N3CCc4cccc(C(=O)Nc5nc6ccccc6s5)c4C3)nc2C(=O)O)c(F)c1 | cell-free assay, competition with immobilised ligand |  | 1 µM | remaining binding | 93%
COc1cc(Nc2c(C#N)cnc3cc(OCCCN4CCN(C)CC4)c(OC)cc23)c(Cl)cc1Cl | cell-free assay |  | 0.5 µM | remaining signal | 42.2%
Cc1ccc(C(=O)Nc2ccc(CN3CCN(C)CC3)c(C(F)(F)F)c2)cc1C#Cc1cnc2cccnn12 | enzyme activity, inhibitor |  | 23.5 nM | remaining activity | 100%
Cn1c2c(c3ccc(Cl)c(Cl)c31)C(C#N)C1(CCNCC1)NC2=O (racemic) | thermal stability, DSF |  | 10 µM | ΔTm | 2.9 °C
COCCOc1nc(-c2ccc(Cl)nc2)nc2c1CN(C(=O)c1ncn3ccccc13)CC2 | cell-free assay, competition with immobilised ligand |  | 0.1 µM | remaining binding | 94%
COc1cc2ncnc(Nc3ccc(Oc4ccccc4)cc3C)c2cc1OC | enzyme activity, inhibitor |  | 1 µM | inhibition | 10%
COc1cccc2c(NCc3ccccc3)nc(-n3c(N)nc4ccccc43)nc12 | target engagement in cells, inhibitor, chemoproteomics |  | 20 mM | inhibition | -8.9%
CC/C(=N\NC(=O)NCc1cccc(O)c1)c1ccc(O)c(C)c1O | enzyme activity, inhibitor |  | 0.1 µM | inhibition | 2.2%
O=C(NC[C@@H]1[C@H]2CN(C(=O)OCc3cc(C(F)(F)F)cc(C(F)(F)F)c3)C[C@@H]12)c1ccc2[nH]nnc2c1 | cell-free assay, competition with immobilised ligand |  | 1 µM | remaining binding | 83%
Cn1c2c(c3ccc(Cl)c(Cl)c31)C(C#N)C(C)(C)NC2=O (stereo not drawn) | thermal stability, DSF |  | 10 µM | ΔTm | 1.9 °C
Cc1sc(C(=O)NC2COC2)cc1-n1cc(NC(=O)Nc2c(F)cccc2Cl)cn1 | enzyme activity, inhibitor |  | 10 µM | remaining activity | 105%
CCOc1cc(-c2nncn2C)ccc1Nc1ncc2cc(C)nc(NCC(C)(C)C)c2n1 | enzyme activity, inhibitor, FRET |  | 1 µM | inhibition | < 15%
CNc1cccc2cc(C(=O)Nc3ccc(C(=O)O)cc3)c(=O)[nH]c12 | enzyme activity, inhibitor |  | 10 µM | inhibition | -1%
Cc1nc(N2CC[C@@H](O)C2)ncc1-c1cc(C(F)(F)F)cc2[nH]ncc12 | binding, competition with immobilised ligand |  | 1 µM | remaining binding | 100%
CCN1CCN(Cc2ccc(NC(=O)c3ccc(C)c(Oc4ccnc5[nH]ccc45)c3)cc2C(F)(F)F)CC1 | target engagement in cells, inhibitor, chemoproteomics | Huh-7 | 1 µM | inhibition | -12.7%
O=C(O)c1cc(-c2ccc(C3CCNCC3)cc2)c2ccc(-c3ccc(C(F)(F)F)cc3)cc2c1 | cell-free assay, competition with immobilised ligand |  | 1 µM | remaining binding | 100%
COc1cc(Cl)c(C(=O)N[C@@H](CN[C@H]2CC[C@@H](N)CC2)Cc2ccc(C#N)cc2)cc1-c1ccc(CN[C@H](C)c2ccc(C)cc2)o1 | enzyme activity, inhibitor |  | 1 µM | remaining activity | 93%
Cc1nc(Cc2cccc(C(F)(F)F)c2)sc1-c1ccc(C(N)=O)nc1 | cell-free assay, competition with immobilised ligand |  | 1 µM | remaining binding | 97%
COc1cc2ncnc(Nc3ccc(F)c(Cl)c3)c2cc1OCCCN1CCOCC1 | cell-free assay |  | 0.5 µM | remaining signal | 76.3%
CO[C@@H](C)c1c(Nc2ccc([C@@H](N(C)C(=O)C3CCS(=O)(=O)CC3)C(F)(F)F)cc2)cnc2cc(Cl)nn12 | cell-free assay, competition with immobilised ligand |  | 1 µM | remaining binding | 93%
CC(C)(C)c1nc(-c2cccc(NS(=O)(=O)c3c(F)cccc3F)c2F)c(-c2ccnc(N)n2)s1 | enzyme activity, inhibitor, radiometric |  | 1 µM | remaining activity | 100%
